Results published in ChEMBL document CHEMBL1123865, “Synthesis and antitumor activity of N-terminal proline-containing peptide-(chloroethyl)nitrosoureas” (J Med Chem, 1987).
Activity calls are given as the source filed them. No cut-off for these calls is given here. Peptide text beside a SMILES is read from it. * marks the point of attachment. Carbamoyl(2-ClEt,NO) = O=NN(CCCl)C(=O)*; Boc = CC(C)(C)OC(=O)*; For = O=C*

Experiments:
[1] = tested on: L1210; test: Antitumor activity against L1210 Leukemia in mice at a dose of 200 mg/kg was determined.; type: functional, Mus musculus
Method in brief: (§1)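 L1210 leukemia in mice, 10 per group, treated with one ip injection 1 day after tumor transplantation at 0.1 mL/10 g body weight. Dose was dissolved in 0.2 mL DMSO and diluted to 10 mL with 0.9% NaCl. Controls received saline or solvent. %ILS = [(T − C)/C] × 100, using median survival days. Cures were scored on day 60 post-transplant.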

[2] = tested on: L1210; test: Antitumor activity against L1210 Leukemia in mice at a dose of 30 mg/kg was determined.; type: functional, Mus musculus; method in brief: as §1
[3] = tested on: L1210; test: Antitumor activity against L1210 Leukemia in mice at a dose of 100 mg/kg expressed as percent of increase in life span after day 60s was determined.; type: functional; conditions: Mus musculus
Method in brief: (§2)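 L1210 leukemia-bearing mice, 10 per group; controls got saline or solvent. Dose was dissolved in 0.2 mL DMSO, diluted to 10 mL with 0.9% NaCl, and given as one ip injection (0.1 mL/10 g body weight) 1 day after transplantation. %ILS = [(T − C)/C] × 100 from median survival days, treated versus untreated. Cures were counted on day 60 after transplantation.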

[4] = tested on: L1210; test: Antitumor activity against L1210 Leukemia in mice at a dose of 200 mg/kg expressed as percent of increase in life span after day 60s was determined.; type: functional; conditions: Mus musculus; method in brief: as §2
[5] = tested on: L1210; test: Antitumor activity against L1210 Leukemia in mice at a dose of 30 mg/kg expressed as percent of increase in life span after day 60s was determined.; type: functional; conditions: Mus musculus; method in brief: as §2
[6] = Antitumor activity against L1210 Leukemia in mice expressed as 50% lethal dose was determined at 200 mg/kg; type: ADME, organism-based; design: dose 200 mg/kg; conditions: mouse, in vivo
[7] = tested on: L1210; test: Antitumor activity against L1210 Leukemia in mice at a dose of 100 mg/kg was determined.; type: functional, Mus musculus; method in brief: as §1
[8] = tested on: L1210; test: Antitumor activity against L1210 Leukemia in mice at a dose of 130 mg/kg was determined.; type: functional, Mus musculus
[9] = Antitumor activity against L1210 Leukemia in mice expressed as 50% lethal dose was determined at a dose of 130 mg/kg; type: ADME, organism-based; design: dose 130 mg/kg; conditions: mouse, in vivo
[10] = Antitumor activity against L1210 Leukemia in mice expressed as 50% lethal dose was determined at a dose of 100 mg/kg; type: ADME, organism-based; design: dose 100 mg/kg; conditions: mouse, in vivo
[11] = tested on: L1210; test: Antitumor activity against L1210 Leukemia in mice at a dose of 30 mg/kg expressed as percent of increase in life span after day 60s was determined; no effect; type: functional, organism-based; design: dose 30 mg/kg; conditions: Mus musculus; method in brief: as §2
[12] = tested on: L1210; test: Antitumor activity against L1210 Leukemia in mice at a dose of 100 mg/kg expressed as percent of increase in life span after day 60s was determined; no effect; type: functional, organism-based; design: dose 100 mg/kg; conditions: Mus musculus; method in brief: as §2
[13] = tested on: L1210; test: Antitumor activity against L1210 Leukemia in mice at a dose of 200 mg/kg expressed as percent of increase in life span or the percent of surviving animals on day 60 was determined.; type: functional; conditions: Mus musculus, L1210, 1440 h; method in brief: as §2
[14] = tested on: L1210; test: Antitumor activity against L1210 Leukemia in mice at a dose of 50 mg/kg was determined.; type: functional, Mus musculus; method in brief: as §1
[15] = tested on: L1210; test: Antitumor activity against L1210 Leukemia in mice at a dose of 50 mg/kg expressed as percent of increase in life span after day 60s was determined.; type: functional; conditions: Mus musculus; method in brief: as §2

SMILES	MED [1]	ILS at 100 mg/kg [3]	LD50 [6]	MED [7]	further results
CC(C)[C@H](NC(=O)[C@@H]1CCCN1C(=O)[C@H](CCCCNC=O)NC(=O)N(CCCl)N=O)C(N)=O	0.4 mmol/kg	110%	260 mg/kg	0.2 mmol/kg	MED [2]: 0.059 mmol/kg; ILS at 200 mg/kg [4]: 190%; ILS at 30 mg/kg [5]: 70%
CC(C)[C@H](NC(=O)[C@@H]1CCCN1C(=O)[C@H](CCCCN)NC(=O)N(CCCl)N=O)C(N)=O.Cl					MED [8]: 0.25 mmol/kg; LD50 [9]: 175 mg/kg
CC(C)[C@H](NC(=O)[C@@H]1CCCN1C(=O)[C@H](CCCCNC(=O)N(CCCl)N=O)NC(=O)N(CCCl)N=O)C(N)=O		380%		0.16 mmol/kg	LD50 [10]: 250 mg/kg
CC(C)[C@H](NC(=O)[C@@H]1CCCN1C(=O)N(CCCl)N=O)C(N)=O				0.28 mmol/kg	LD50 [10]: 150 mg/kg
NC(=O)C1CCCN1C(=O)N(CCCl)N=O (centres undefined)		420%		0.403 mmol/kg	LD50 [10]: 140 mg/kg
CC(C)[C@H](NC(=O)[C@@H]1CCCN1C(=O)[C@H](CCCCNOC(=O)C(C)(C)C)NC(=O)[C@@H]1CCCN1C(=O)N(CCCl)N=O)C(N)=O					ILS [11]: inactive; ILS [12]: inactive
CC(C)[C@H](NC(=O)[C@@H]1CCCN1C(=O)[C@@H](N)CCCCNC=O)C(N)=O.Cl (H-Lys(For)-Pro-Val-NH2)				0.24 mmol/kg	ILS [12]: inactive
CC(C)[C@H](NC(=O)[C@@H]1CCCN1C(=O)[C@H](CCCCNC(=O)OC(C)(C)C)NC(=O)[C@@H]1CCCN1C(=O)N(CCCl)N=O)C(N)=O ({Carbamoyl(2-ClEt,NO)}-PK(Boc)PV-NH2) [listing 1 of 2 here]			300 mg/kg		
CC(C)[C@H](NC(=O)[C@@H]1CCCN1C(=O)[C@H](CCCCNC(=O)OC(C)(C)C)NC(=O)[C@@H]1CCCN1C(=O)N(CCCl)N=O)C(N)=O ({Carbamoyl(2-ClEt,NO)}-PK(Boc)PV-NH2) [listing 2 of 2 here]	0.3 mmol/kg			0.15 mmol/kg	MED [2]: 0.045 mmol/kg; ILS at 200 mg/kg [13]: 30%
CC(C)[C@H](NC(=O)[C@@H]1CCCN1C(=O)[C@H](CCCCNC(=O)N(CCCl)N=O)NC(=O)[C@@H]1CCCN1C(=O)N(CCCl)N=O)C(N)=O ({Carbamoyl(2-ClEt,NO)}-PK(Carbamoyl(2-ClEt,NO))PV-NH2)	0.28 mmol/kg		220 mg/kg	0.14 mmol/kg	MED [2]: 0.042 mmol/kg; ILS at 200 mg/kg [4]: 120%; ILS at 30 mg/kg [5]: 100%
CC(C)[C@H](NC(=O)[C@@H]1CCCN1C(=O)[C@H](CCCCNC=O)NC(=O)[C@@H]1CCCN1C(=O)N(CCCl)N=O)C(N)=O ({Carbamoyl(2-ClEt,NO)}-PK(For)PV-NH2)	0.32 mmol/kg	80%	250 mg/kg	0.16 mmol/kg	MED [14]: 0.083 mmol/kg; ILS at 200 mg/kg [4]: 80%; ILS at 50 mg/kg [15]: 40%
